According to ChEMBL document CHEMBL4725346, “Syntheses and Evaluation of New Bisacridine Derivatives for Dual Binding of G-Quadruplex and i-Motif in Regulating Oncogene c-myc Expression” (J Med Chem, 2020):
Active and inactive are the calls of the source. The rule behind the calls is not given here.

Assays:
[1] = system: Huh-7; experiment: Antiproliferative activity against human Huh-7 cells after 48 hrs by MTT assay; format: functional, cell-based; details: Huh-7, 48 h
How it was run: (§1)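 Cells seeded at 5.0×10^3 per well, pre-incubated 12 h at 37 °C, 5% CO2, then exposed to compounds for 48 h; DMSO-only control. MTT (2.5 mg/mL) added for 4 h, formazan dissolved in DMSO, absorbance at 570 nm. Each dose tested in triplicate; IC50 from percentage survival relative to negative control.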

[2] = target: dsDNA; experiment: Binding affinity to 5'-biotin labeled duplex DNA (unknown origin) by surface plasmon resonance method; format: nucleic-acid assay
How it was run: (§2)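 SPR: 5'-biotin DNA diluted to 1 μM and captured (1000 RU) on a sensor chip, with a blank cell as reference. Running buffers: Py33 in 20 mM MES pH 5.8, 100 mM KCl, 0.05% Tween-20; Pu27 and duplex in 50 mM Tris-HCl pH 7.4, 100 mM KCl. Six ligand concentrations serially diluted from DMSO stock. Association 260 s, dissociation 300 s at 25 °C; NaOH regeneration; blank sensorgrams subtracted.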

[3] = system: U2OS; experiment: Antiproliferative activity against human U2OS cells after 48 hrs by MTT assay; format: functional, cell-based; how it was run: as §1
[4] = Stabilization of 5'-FAM/3'-TAMRA labeled c-myc promoter i-motif DNA FPy33T (unknown origin) assessed as change in melting temperature at 1 uM by FRET assay (reference value: 53.2 degreeC)
How it was run: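 FRET melting of dual FAM/TAMRA-labelled FPy33T annealed in 1× BPES (30 mM potassium phosphate, 1 mM EDTA, 100 mM KCl), pH 5.5. Final 0.2 µM DNA with or without ligand. Excitation 470 nm, emission 530 nm, read every 1 °C over 37–99 °C. ΔTm taken against DNA alone.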

[5] = target: ssDNA; experiment: Binding affinity to 5'-biotin labeled single-stranded DNA Py33 (unknown origin) by surface plasmon resonance method; format: nucleic-acid assay
[6] = target: Quadruplex DNA; experiment: Binding affinity to 5'-biotin labeled c-myc promoter G-quadruplex DNA Pu27 (unknown origin) by surface plasmon resonance method; format: nucleic-acid assay; how it was run: as §2
[7] = system: A-375; experiment: Antiproliferative activity against human A-375 cells after 48 hrs by MTT assay; format: functional, cell-based; details: A-375, 48 h; how it was run: as §1
[8] = system: A549; experiment: Antiproliferative activity against human A549 cells after 48 hrs by MTT assay; format: functional, cell-based; details: A549, 48 h; how it was run: as §1
[9] = system: SiHa; experiment: Antiproliferative activity against human SiHa cells after 48 hrs by MTT assay; format: functional, cell-based; how it was run: as §1
[10] = system: Quadruplex DNA; experiment: Stabilization of 5'-FAM/3'-TAMRA labeled c-myc promoter G-quadruplex DNA FPu22T (unknown origin) assessed as change in melting temperature at 1 uM by FRET assay (reference value: 66.5 degreeC); format: nucleic-acid assay
How it was run: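 FRET melting of dual FAM/TAMRA-labelled FPu22T annealed in 10 mM Tris-HCl pH 7.4 with KCl. Final 0.2 µM DNA with or without ligand. Excitation 470 nm, emission 530 nm, read every 1 °C over 37–99 °C on a real-time PCR cycler. ΔTm = Tm(DNA+ligand) − Tm(DNA).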

[11] = system: HCT-116; experiment: Antiproliferative activity against human HCT-116 cells after 48 hrs by MTT assay; format: functional, cell-based; details: HCT-116, 48 h; how it was run: as §1
[12] = system: HeLa; experiment: Antiproliferative activity against human Hela cells after 48 hrs by MTT assay; format: functional, cell-based; how it was run: as §1
[13] = Stabilization of 5'-FAM/3'-TAMRA labeled hairpin DNA F10T (unknown origin) assessed as change in melting temperature at 1 uM by FRET assay (reference value: 59.1 degreeC)
[14] = Binding affinity to 5'-biotin labeled c-myc promoter i-motif DNA Py33 (unknown origin) by surface plasmon resonance method; how it was run: as §2
[15] = Stabilization of c-myc promoter i-motif DNA Py33 (unknown origin) assessed as decrease in positive peak intensity at pH 5.5 measured at 288 nanometer by CD spectroscopy
How it was run: (§3)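 Py33 at 1 µM in 1× BPES pH 5.5 (pH 6.8 random-coil reference), with or without ligand. Annealed at 95 °C for 5 min, cooled, kept at 4 °C overnight. CD spectra in a 4 mm cuvette over 230–350 nm, three scans averaged, buffer-corrected; peaks followed at 288 and 260 nm.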

[16] = Stabilization of c-myc promoter i-motif DNA Py33 (unknown origin) assessed as decrease in negative peak intensity at pH 5.5 measured at 260 nanometer by CD spectroscopy; how it was run: as §3
[17] = Stabilization of c-myc promoter i-motif DNA Py33 (unknown origin) assessed as reduction in appearance of random coil confirmation at pH 5.5 by CD spectroscopy; how it was run: as §3
[18] = system: Quadruplex DNA; experiment: Stabilization of c-myc promoter G-quadruplex DNA Pu27 (unknown origin) in pH 7.4 Tris-HCl buffer by CD spectroscopy; format: nucleic-acid assay
How it was run: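 Pu27 at 1 µM in 10 mM Tris-HCl pH 7.4, with or without ligand. Annealed at 95 °C for 5 min, cooled to room temperature, stored at 4 °C overnight. CD spectra taken in a 4 mm cuvette over 230–350 nm, three scans averaged, smoothed and buffer-baseline corrected.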

[19] = Drug uptake in human SiHa cells; format: ADME, cell-based

Row | IC50 [1] | Kd [2] | IC50 [3] | ΔTm [4] | Kd [5] | Kd [6] | IC50 [7] | IC50 [8] | ΔTm [10] | IC50 [11] | IC50 [12] | ΔTm [13] | Kd [14] | Activity [15] | Activity [16] | Activity [17] | Activity [18] | Drug uptake [19] | Compound | IC50 [9]
1 | 5560 nM | 10100 nM | 1600 nM | 1.3 °C | 13700 nM | 4300 nM | 2050 nM | 1730 nM | 14 °C | 3510 nM | 2620 nM | 2.2 °C |  |  |  |  |  |  | c1ccc2c(NCCCNc3c4ccccc4nc4ccccc34)c3ccccc3nc2c1 | 3060 nM
2 |  | 11800 nM |  | 2 °C |  | 2900 nM |  |  | 8.6 °C |  |  | 4.8 °C | 3800 nM |  |  |  |  |  | COC(=O)c1ccc2nc3ccc(C)cc3c(NCCCNCCNCCCNc3c4cc(C)ccc4nc4ccc(C(=O)OC)cc34)c2c1 | 
3 | 190 nM | 6000 nM | 380 nM | 11.8 °C |  | 13800 nM | 430 nM | 280 nM | 12.5 °C | 690 nM | 270 nM | 9.8 °C | 3800 nM | Active | Active | Active |  |  | c1ccc2c(NCCCNCCNCCCNc3c4ccccc4nc4ccccc34)c3ccccc3nc2c1 | 2000 nM
4 | 2140 nM | 33200 nM | 2160 nM | 0.1 °C | 21600 nM | 5100 nM | 1880 nM | 810 nM | 14.3 °C | 860 nM | 320 nM | 3 °C | 13000 nM |  |  |  | Active |  | Cc1ccc2nc3ccccc3c(NCCOCCOCCNc3c4ccccc4nc4ccc(C)cc34)c2c1 | 2770 nM
5 | 270 nM | 22200 nM | 440 nM | 4.5 °C | 13900 nM | 5500 nM | 130 nM | 520 nM | 15.6 °C | 2470 nM | 850 nM | 3.8 °C | 10500 nM |  |  |  |  |  | Cc1ccc2nc3ccc(C)cc3c(NCCCN(C)CCCNc3c4cc(C)ccc4nc4ccc(C)cc34)c2c1 | 370 nM
6 |  | 24800 nM |  | 3.4 °C |  | 10300 nM |  |  | 15.3 °C |  |  | 3.6 °C |  |  |  |  |  |  | Cc1ccc2nc3ccccc3c(NCCCCCCCNc3c4ccccc4nc4ccc(C)cc34)c2c1 | 
7 |  |  |  | 10.1 °C | 4700 nM | 1100 nM |  |  | 16.8 °C |  |  | 2.7 °C | 12400 nM |  |  |  |  |  | Cc1ccc2nc3ccc(C)cc3c(NCCCCCCNc3c4cc(C)ccc4nc4ccc(C)cc34)c2c1 | 
8 | 800 nM | 8100 nM | 130 nM | 7.3 °C |  | 18300 nM | 120 nM | 350 nM | 7.7 °C | 190 nM | 340 nM | 10.8 °C | 9100 nM |  |  |  |  |  | CN(CCCNc1c2ccccc2nc2ccccc12)CCCNc1c2ccccc2nc2ccccc12 | 2510 nM
9 |  | 7400 nM |  | 0.6 °C | 14700 nM | 11600 nM |  |  | 8.8 °C |  |  | 9.3 °C |  |  |  |  |  |  | c1ccc2c(NCCCCCCCNc3c4ccccc4nc4ccccc34)c3ccccc3nc2c1 | 
10 |  |  |  | 1.2 °C |  | 14300 nM |  |  | 10 °C |  |  | 1.7 °C | 25100 nM |  |  |  |  |  | Cc1ccc2nc3ccccc3c(NCCCCCCNc3c4ccccc4nc4ccc(C)cc34)c2c1 | 
11 |  | 12500 nM |  | 1 °C | 2900 nM | 1400 nM |  |  | 14.3 °C |  |  | 2.5 °C | 10300 nM |  |  |  | Active |  | COC(=O)c1ccc2nc3ccc(C)cc3c(NCCOCCOCCNc3c4cc(C)ccc4nc4ccc(C(=O)OC)cc34)c2c1 | 
12 | 2680 nM |  | 550 nM | 9.1 °C | 6800 nM | 2900 nM | 1920 nM | 470 nM | 10.4 °C | 2060 nM | 1470 nM | 0.8 °C | 16000 nM |  |  |  |  |  | Cc1ccc2nc3ccc(C)cc3c(NCCCCNc3c4cc(C)ccc4nc4ccc(C)cc34)c2c1 | 3700 nM
13 | 3290 nM |  | 790 nM | 0.4 °C |  | 1600 nM | 920 nM | 320 nM | 13.9 °C | 910 nM | 1360 nM | 2 °C |  |  |  |  |  |  | Cc1ccc2nc3ccccc3c(NCCCCNc3c4ccccc4nc4ccc(C)cc34)c2c1 | 2440 nM
14 | 190 nM | 16400 nM | 2040 nM | 6.4 °C | 8910 nM | 6900 nM | 230 nM | 1160 nM | 12.1 °C | 1950 nM | 370 nM | 6.2 °C | 10700 nM |  |  |  |  |  | Cc1ccc2nc3ccccc3c(NCCCN(C)CCCNc3c4ccccc4nc4ccc(C)cc34)c2c1 | 490 nM
15 | 2810 nM | 33600 nM | 1330 nM | 1 °C | 23700 nM | 7300 nM | 510 nM | 720 nM | 11 °C | 950 nM | 660 nM | 2.7 °C |  |  |  |  |  |  | Cc1ccc2nc3ccc(C)cc3c(NCCCCCNc3c4cc(C)ccc4nc4ccc(C)cc34)c2c1 | 1660 nM
16 | 3670 nM |  | 1420 nM | 0.2 °C | 26100 nM | 16300 nM | 1830 nM | 830 nM | 11.4 °C | 1680 nM | 1650 nM | 1.9 °C | 14500 nM |  |  |  |  |  | Cc1ccc2nc3ccccc3c(NCCCCCNc3c4ccccc4nc4ccc(C)cc34)c2c1 | 2520 nM
17 |  | 17400 nM |  | 27.4 °C |  | 3700 nM |  |  | 8.3 °C |  |  | 2.2 °C | 8500 nM | Active | Active | Active |  | Not Active | Cc1ccc2nc3ccc(C(=O)NCCCN(C)C)cc3c(NCCOCCOCCNc3c4cc(C)ccc4nc4ccc(C(=O)NCCCN(C)C)cc34)c2c1 | 
18 |  | 10700 nM |  | 1.4 °C | 8800 nM | 6100 nM |  |  | 15.7 °C |  |  | 1.8 °C |  |  |  |  |  |  | Cc1ccc2nc3ccc(C)cc3c(NCCCCCCCNc3c4cc(C)ccc4nc4ccc(C)cc34)c2c1 | 
19 | 6200 nM | 35400 nM | 2940 nM | 2.4 °C |  | 9200 nM | 2480 nM | 1710 nM | 14.1 °C | 6250 nM | 1360 nM | 0.7 °C |  |  |  |  |  |  | Cc1ccc2nc3ccc(C)cc3c(NCCCNc3c4cc(C)ccc4nc4ccc(C)cc34)c2c1 | 3820 nM
20 | 870 nM | 5800 nM | 330 nM | 0.1 °C |  | 9300 nM | 220 nM | 1140 nM | 10.6 °C | 510 nM | 240 nM | 3.4 °C | 16000 nM |  |  |  | Active |  | c1ccc2c(NCCOCCOCCNc3c4ccccc4nc4ccccc34)c3ccccc3nc2c1 | 2260 nM
